In assay [1] the target is T1, Anoctamin-1 (Mus musculus) (UniProt Q8BHY3).
T1 sequence (whole entry): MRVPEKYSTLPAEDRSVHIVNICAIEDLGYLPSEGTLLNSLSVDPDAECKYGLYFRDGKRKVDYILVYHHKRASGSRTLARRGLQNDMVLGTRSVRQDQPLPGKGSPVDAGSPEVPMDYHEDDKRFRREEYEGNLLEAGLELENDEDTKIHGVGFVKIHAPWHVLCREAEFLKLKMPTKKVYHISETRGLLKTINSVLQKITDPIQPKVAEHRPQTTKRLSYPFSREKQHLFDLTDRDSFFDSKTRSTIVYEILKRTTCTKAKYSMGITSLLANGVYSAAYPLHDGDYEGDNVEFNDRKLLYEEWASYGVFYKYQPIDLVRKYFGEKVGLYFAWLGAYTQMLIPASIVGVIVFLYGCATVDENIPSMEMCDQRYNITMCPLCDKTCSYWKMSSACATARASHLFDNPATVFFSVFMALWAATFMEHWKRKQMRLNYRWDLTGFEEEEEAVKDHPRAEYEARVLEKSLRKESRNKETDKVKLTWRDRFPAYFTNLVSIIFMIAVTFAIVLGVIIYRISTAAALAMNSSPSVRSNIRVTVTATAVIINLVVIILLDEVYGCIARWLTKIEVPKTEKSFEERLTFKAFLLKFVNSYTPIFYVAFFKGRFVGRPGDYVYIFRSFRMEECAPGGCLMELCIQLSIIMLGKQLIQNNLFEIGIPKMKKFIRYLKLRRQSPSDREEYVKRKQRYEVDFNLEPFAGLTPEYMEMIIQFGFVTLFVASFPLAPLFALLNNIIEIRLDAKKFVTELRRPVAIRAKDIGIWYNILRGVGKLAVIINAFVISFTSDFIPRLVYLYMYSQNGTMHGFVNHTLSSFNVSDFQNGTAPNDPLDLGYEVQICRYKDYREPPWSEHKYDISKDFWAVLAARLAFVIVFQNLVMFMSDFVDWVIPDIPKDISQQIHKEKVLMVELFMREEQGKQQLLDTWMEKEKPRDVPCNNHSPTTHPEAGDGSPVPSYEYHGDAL
The experiment in a line: Irreversible inhibition of GFP-fused mouse ANO1 channel expressed in HEK293A cells assessed as inhibition of channel current amplitude at 10 uM at membrane potential of +80 mV measured after drug wash-out by patch clamp electrophysiology assay. As to conditions: HEK293-A. The assay is classed as cell-based. Summed up:
(§1)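 Whole-cell recording at room temperature in HEK293A cells transfected with GFP-mANO1, GFP-mANO2 or GFP-mTTYH1. 1 s ramps from +80 to -80 mV, holding potential -10 mV. For ANO1/ANO2: pipette CsCl 146 mM with Ca-EGTA-NMDG, pH 7.3; bath NaCl-based, pH 7.3. For TTYH1: Tris-aspartate pipette (pH 7.2) and Tris-HCl bath (pH 7.4), with […] and BaCl2 added to block K+ channels, and hypotonic (220 mOsm/kg) bath. Washout recordings assessed reversibility.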
In general terms: The patch-clamp technique gives a direct electrical read-out from membranes.

Another assay relates to U-87 MG. The experiment in a line: Antiproliferative activity against human U87MG cells overexpressing ANO1 assessed as reduction in cell viability measured after 72 hrs by Celltiter-glo assay. Format: functional, U-87MG ATCC. Summed up: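 5.0×10^3 cells/well seeded, overnight, then compounds added as 1:4 serial dilutions in DMSO; viability read after 72 h with CellTiter-Glo luminescence. GI50 from fitted dose-response curves; triplicate wells, SD from three independent experiments. DMEM for U251 and U138, MEM for U87MG, both with 10% FBS and pen/strep, 37 °C, 5% CO2.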
On the technique in general: ATP-based viability assays read luminescence as a measure of living cells.

The target in assay [2] is T1, Anoctamin-1 (Mus musculus). The experiment in a line: (§2) Inhibition of GFP-fused mouse ANO1 channel expressed in HEK293A cells assessed as inhibition of ATP-induced channel current amplitude at membrane potential of +80 mV by patch clamp electrophysiology assay. The assay is classed as cell-based. As to conditions: HEK293-A. Summed up:
as §1

A further assay deals with T2, Anoctamin-1 (Mus musculus, UniProt Q8BHY3).
T2 sequence (Q8BHY3 whole entry): T1 sequence (whole entry)
The description is as §2. The assay is classed as cell-based, HEK293-A. A digest of the protocol: as §1

Assay [3] has as its system U-251. As to the kind of experiment: Inhibition of cell invasion in human U251 cells at 10 uM incubated for 48 hrs by Boyden chamber method. The assay is classed as functional. Summed up:
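Boyden chamber invasion: U251 cells serum-starved 24 h, then 2.5×10^5 cells seeded in 8-μm ECMatrix-coated transwells. Treated with compound at 1 or 10 μM for 48 h at 37 °C. Invasion ratio from relative fluorescence.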

For assay [4], the system named is U-251. As to the kind of experiment: Inhibition of colony formation in human U251 cells at 10 uM incubated for 14 days by crystal violet dye based assay. Format: functional. As to conditions: U-251, 336 h, time 14 day. Summed up: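 Colonies stained 24 h with crystal violet in methanol/formaldehyde/PBS, washed, extracted with 10% acetic acid and read at A570 nm. Compared against DMSO control.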

Assay [5] concerns U-251. As to the kind of experiment: Inhibition of cell migration in human U251 cells at 5 uM incubated for 18 hrs by wound healing assay. The assay is classed as functional, cell-based. A digest of the protocol: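 U251 monolayer, 2.0×10^5 cells/well, plated overnight, then scratched and washed with PBS. Incubated 18 h in complete medium with compound (1, 5 or 10 μM). Wound area imaged before and after incubation; migration ratio taken from migrated area. One-way ANOVA.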

The subject of assay [6] is U-251. As to the kind of experiment: Antiproliferative activity against human U251 cells overexpressing ANO1 assessed as reduction in cell viability in presence of temozolomide measured after 72 hrs by Celltiter-glo assay. Format: functional.
Assay [7] addresses T1, Anoctamin-1 (Mus musculus). As to the kind of experiment: Reversible inhibition of GFP-fused mouse ANO1 channel expressed in HEK293A cells assessed as channel current amplitude at 10 uM at membrane potential of +80 mV measured after drug wash-out by patch clamp electrophysiology assay. Format: cell-based. As to conditions: HEK293-A. Also on record: scale not given: the % may be the effect or the level left. A digest of the protocol:
as §1

The subject of assay [8] is U-251. The experiment in a line: Synergistic antiproliferative activity against human U251 cells assessed as combination index at compound:temozolomide concentration ratio of 1:1 in presence of temozolomide by Chou-Talalay method. Format: functional. Summed up:
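U251 proliferation measured with CellTiter-Glo across full titrations of an ANO1 inhibitor combined with temozolomide. Combination index calculated by the Chou-Talalay method.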

What is called inhibition is the relative decrease from the control value, in per cent. What is called GI50 is the concentration that inhibits growth by half. For orientation: IC50 means the concentration at which inhibition is half-maximal.

Molecules are shown by their SMILES. Calls of active or inactive are those of the source. The rule behind the calls is not given here.

`NC(=O)c1c(NC(=S)NC(=O)c2ccc(Cl)cc2)sc2c1CCC2`: the inhibition result (in assay [1]; with U-251 [3]; with U-251 [5]) was “Active” in each case. Further, the concentration for 50% growth inhibition (GI50) with U-87 MG is 23.8 µM. Further, the inhibition result in assay [2] was “Dose-dependent effect”. At Anoctamin-1, the concentration for half-maximal inhibition (IC50) is 1.75 µM. The inhibition at 10 µM in the assay with U-251 [4] is 96.4%.
Consider `CC(C)(C)C(=O)Nc1sc2c(c1C(N)=O)CCC(C(C)(C)C)C2` (stereo unspecified), for which the 50% growth inhibitory concentration (GI50) came to 31.5 µM with U-87 MG and 5.32 µM with U-251 [6]. Also, in [2], the inhibition result is “Dose-dependent effect”. For the same molecule, the half-inhibitory concentration (IC50) at Anoctamin-1 came out at 2.56 µM. The inhibition at 10 µM in the assay with U-251 [3] stood at 90%; with U-251 [4] it was 96.6%. In addition, the Activity in assay [7] came to 85.8%. The inhibition result with U-251 [5] is “Active”. The CI in the assay on U-251 [8] was 0.63.

Values taken from ChEMBL document CHEMBL4706565, “Anti-glioma effects of 2-aminothiophene-3-carboxamide derivatives, ANO1 channel blockers” (Eur J Med Chem, 2020).
